Measured values published in paper PMC4642656 (Journal of Ethnopharmacology, 2015).
Like-named read-outs stand apart in the source and are kept apart here.

Experiments:
Type in all cases: cell-based
[1] = test system: Plasmodium falciparum chloroquine-resistant (W2) strain; assay: Antiplasmodial assay
Summary of the method: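 Asexual erythrocytic-stage P. falciparum W2 was kept in continuous in vitro culture. It was tested by modified semiautomated microdilution for inhibition of [G-3H]hypoxanthine incorporation. Cells were harvested onto glass-fibre filters and counted by liquid scintillation as cpm per well at each drug concentration, expressed as % of untreated controls. IC50 was taken from nonlinear regression of the dose-response curve.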

[2] = test system: Plasmodium falciparum chloroquine-sensitive (D6) strain; assay: Antiplasmodial assay; conditions: for IC50: Plasmodium falciparum
[3] = test system: mouse breast cancer (4T1) cells; assay: MTT cytotoxicity assay, 4T1 cells
[4] = test system: human larynx carcinoma (HEp2) cells; assay: MTT cytotoxicity assay, HEp2 cells
[5] = Mus musculus, 4T1, 48 h, read-out: IC50 4T1, 4T1 cells, MTT, 48 h
[6] = read-out: IC50 4T1, 4T1 cells, MTT, 48 h
[7] = Homo sapiens, HEp-2, 48 h, read-out: IC50 HEp2, HEp2 cells, MTT, 48 h
[8] = read-out: IC50 HEp2, HEp2 cells, MTT, 48 h

Compound `CC(=O)O[C@@H]1C[C@H]2C(C)(C)C(=O)C=C[C@]2(C)[C@H]2CC[C@]3(C)C(=CC[C@H]3c3ccoc3)[C@@]21C` [Azadirone (1), azadirone] has an IC50 ([1]; W2, read-out: IC50 W2) of 29.6 ± 1 µM, an IC50 ([2]; D6, read-out: IC50 D6) of 23.4 ± 0.2 µM and an IC50 [3, 5] of under 20 µM. It also gave an IC50 [3, 6] of 14.4 µM, an IC50 [4, 7] of under 20 µM and an IC50 [4, 8] of 12.8 µM.
With `CCN(CC)CCCC(C)Nc1ccnc2cc(Cl)ccc12` (stereo not shown) [Chloroquine, reference compound] the IC50 ([1]; W2, read-out: IC50 W2 (chloroquine)) was 0.108 µM, the IC50 ([2]; D6, read-out: IC50 D6 (chloroquine)) was 0.0077 µM and the “SI: selectivity index [IC50 vero/IC50 (D6)]” value ([2]; Table 1) was 5701.
`CC(=O)O[C@H]1C[C@@H]2[C@@]3(C)CCC(=O)C(C)(C)[C@@H]3C[C@@H](O)[C@@]2(C)C2=CC[C@@H](c3ccoc3)[C@@]21C` [Mzikonone (3), mzikonone] showed an IC50 ([1]; W2, read-out: IC50 W2) of 40.5 ± 3.7 µM, an IC50 ([2]; D6, read-out: IC50 D6) of 36.6 ± 0.8 µM and an IC50 [3, 5] of 38.8 ± 0.4 µM. It also gave an IC50 [4, 7] of 59.3 ± 1 µM.
`C[C@H](C[C@@H](O)[C@@H]1OC1(C)C)[C@@H]1CC[C@]2(C)C3=CC[C@H]4C(C)(C)C(=O)CC[C@]4(C)[C@H]3CC[C@@]12C` [Niloticin (8), niloticin] was tested, and the IC50 ([1]; W2, read-out: IC50 W2) was 77 ± 5.7 µM, the IC50 ([2]; D6, read-out: IC50 D6) was 48.2 ± 2.3 µM and the IC50 [3, 5] was under 20 µM. For the same compound, the IC50 [3, 6] was 14.5 ± 0.5 µM, the IC50 [4, 8] was 6.9 ± 0.6 µM and the IC50 ([4]; read-out: IC50 HEp2, HEp2 cells, MTT, 48 h, listed as niloticin (8)) was under 20 µM.
